# This is a sample that favours compounds with a hit; in the whole collection about 4.5% have one here.
# PERK inhibitor = block of dimerizer-induced PERK translation repression, primary screen, PERK inhibitor project, CHO PERK-DD cells, SEAP luminescence, HTS | CHO PERK-DD fusion, SEAP luminescence translation reporter | inhibition, % at 5.6 µM | 220,000 tested, 0.17% active | Eukaryotic translation initiation factor 2-alpha kinase 3 (Homo sapiens), Q9NZJ5;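 active means inhibition above the mean inhibition of all tested compounds plus 3 SD, set separately per screening campaign, cut at about 2.9% in these data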;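 further: PERK kinase domain activated by AP20187 dimerizer at 100 nM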
# AHR activator = AHR activators, primary screen, cell-based, luminescence, luciferase reporter, human; AHR-responsive luciferase reporter cells; activation, % at 5 µM; 320,000 tested, 2.5% active; AID 2796, 2010; in the data active means activation above about 47%
# MDM2 E3 inh = MDM2-luciferase reporter signal enhancers, primary screen, MDM2 E3 ligase inhibitor project, cell-based, luminescence, 1536-well | cell-based MDM2 ubiquitination luciferase reporter, 2 h; 0 = plate control, 100 = twice control, blank-subtracted | signal enhancement, % at 5 µM | 210,000 tested, 0.11% active | AID 1230, 2008;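 active means signal enhancement of 30% or more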;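 further: luminescence tracks abundance of the self-degrading MDM2-luciferase fusion protein; higher signal means inhibition of MDM2 E3 ligase activity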
#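 Timing – 2 h compound exposure at 37 °C · Assay system – mammalian cells stably expressing self-ubiquitinating, self-degrading MDM2 E3–luciferase fusion · Amount – 2000 cells seeded into each well · Measure – % luminescence enhancement versus blank-corrected plate control mean · Measured by – SteadyLite luminescence, 15 min reagent step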
# NF-kB neuron act = activators of NF-kB expression in neurons, primary screen, cell-based, HTS; 190,000 tested, 1.6% active; AID 1239, 2008; fold change at 12.5 µM; human neuronal cells, NF-kB reporter expression; stronger effect = higher value; in the data active means fold change above about 3.3
# APP 5'UTR act = activators of APP 5'UTR luciferase reporter, primary screen, SH-SY5Y cells. SH-SY5Y APP 5'UTR luciferase reporter, luminescence; zero percent = DMSO vehicle wells. activation, % at 2 µM. 190,000 tested, 1% active. AID 1276, 2008;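 active means activation above a set limit, based on mean plus 3 SD of controls, cut at about 140% in these data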
# STAT1 act = STAT1 signaling activators, primary screen, cell-based, HTS, luciferase reporter; AID 932, 2007; 200,000 tested, 2.6% active; NIH 3T3 STAT1-luciferase reporter, IFN-gamma, luminescence; 100% = IFN-gamma alone, no compound; activation (% of control), % at 5.5 µM;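 active means activation above the screen-wide mean activation plus 3 SD, cut at about 130% in these data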
# Hits are given with their value; . = inactive; / = not tested or not shown.
SMILES,PERK inhibitor,AHR activator,MDM2 E3 inh,NF-kB neuron act,APP 5'UTR act,STAT1 act
Cc1cc(NCc2ccccn2)nc2ccccc12,.,.,.,.,.,.
COC(=O)c1ccc(CNC(=O)COC(=O)CCN2C(=O)C3CC=CCC3C2=O)cc1 (stereo not drawn),/,.,/,/,/,/
O=C(Nc1ccc2c(c1)OCO2)c1cc(-c2cccnc2)nc2ccccc12,.,47,.,.,.,.
CC(C)c1cc(=O)[nH]c(N2CCN(Cc3ccc4c(c3)OCO4)CC2)n1,/,.,/,/,/,/
CCOC(=O)/C(=C\c1ccc(OC(F)F)cc1)C1=Nn2c(nnc2-c2ccc(Cl)cc2)SC1,.,.,.,8.31,.,.
COC(=O)NNC(=S)NCc1ccccc1,.,.,.,.,.,.
Fc1ccc(-c2nnc(-c3ccc(Cl)cc3Cl)o2)cc1,.,.,.,.,140.9,.
NC(=S)N=Nc1c(O)[nH]c2c(Br)cc(Br)cc12,.,63,.,.,.,.
CC(C)(C)c1ccc(/C=N/Nc2cccc(C(=O)O)c2)cc1,.,.,/,6.89,.,.
OCCOCCn1c(C(CO)Nc2nc(-c3ccc(Cl)cc3)cs2)nc2ccccc21 (stereo not drawn),/,.,/,/,/,/
CCOc1ccc(OCC)c(NC(=O)c2nnn(CC(=O)Nc3cc(C)cc(C)c3)c2N)c1,/,.,/,/,/,/
O=C(Nc1ccc2ccccc2c1)[C@@H]1C[C@H]1[C@@H](NP(=O)(c1ccccc1)c1ccccc1)c1ccccc1,.,.,/,.,.,.
CC(=NNC(=O)CSc1nc2ccccc2o1)c1ccco1,/,.,/,/,/,/
CC(=O)c1cc(C(=O)Nc2ccc(C(=O)O)cc2)oc1C,.,.,.,.,.,.
O=C(N/N=C/c1ccccn1)c1cc(-c2ccc(Cl)cc2)nc2ccccc12,.,49.8,.,.,.,.
Cc1cnc(NC(=O)c2cncc(Br)c2)s1,.,.,.,4.04,181.0,135.7
Cc1cc(N2CCC(C)CC2)n2nc(C)c(-c3ccccc3)c2n1,.,.,.,.,.,.
COc1ccc2nc(NC(=O)CSc3nnc(C)n3N)sc2c1,4.7,.,.,/,/,/
CCOC(=O)c1c(C)[nH]c(C(=O)Nc2cc(OCC)c(N3CCOCC3)cc2OCC)c1C,/,.,/,/,/,/
CCOc1ccc(CNc2ccc3c(c2)ncn3C)cc1,.,.,.,.,.,.
COc1cc2c(cc1NC(=O)CCC(=O)O)oc1ccccc12,/,.,/,/,/,/
O=[N+]([O-])c1ccc2nc(-c3ccc(OC(F)F)cc3)cn2c1,.,.,.,3.5,.,.
Cc1cccc(NC(=O)c2cc(=O)c3ccccc3o2)n1,.,.,.,.,.,134.1
Cc1ccc(-n2ncc3c(SCC(=O)NNC(=O)C(C)C)ncnc32)cc1,/,.,/,/,/,/
COc1ccccc1C(=O)Nc1nc(-c2ccc3c(c2)OCCO3)cs1,.,.,.,.,.,.
SMILES,PERK inhibitor,AHR activator,MDM2 E3 inh,NF-kB neuron act,APP 5'UTR act,STAT1 act
O=C(N/N=C/c1ccc(Br)cc1)c1ccccc1-n1cccc1,.,71.1,.,.,.,.
Cc1ccccc1OCCNc1cc(N2CCNCC2)ccc1[N+](=O)[O-],.,.,.,.,.,.
CCCn1nc(NC(=O)c2ccncc2)c2cc3ccccc3nc21,.,69,.,.,.,.
O=C(N/N=C/c1ccc(-c2cccc([N+](=O)[O-])c2)o1)c1cccs1,.,.,.,.,.,.
N=c1c2c3c(sc2ncn1Cc1ccccc1)CCCC3,.,.,.,.,.,.
Cc1ccc(C(=O)NCC(=O)OCC(=O)Nc2ccc3[nH]c(=O)[nH]c3c2)cc1,/,.,/,/,/,/
CSC(=S)N/N=C/c1ccc(Br)cc1,.,.,.,.,.,.
O=C1C(C=NCc2ccncc2)=C(O)c2ccccc21,.,.,.,.,.,.
COc1ccc(CNC(=O)c2cc(-c3cccs3)on2)cc1,.,.,.,.,.,.
CCOCCc1nnc(NC(=O)c2cccs2)s1,.,74.0,.,.,.,.
CC(C)(C)c1cc(NCc2ccccn2)n2ncc(-c3ccccc3)c2n1,.,.,.,/,/,/
O=C(Nc1nc2ccccc2[nH]1)c1cc2ccccc2o1,.,56.4,.,5.45,263.2,.
O=C(CCCN=C1NS(=O)(=O)c2ccccc21)OCC(=O)c1ccc(F)cc1,/,.,/,/,/,/
Cc1cccc(-c2nnc(NC(=O)c3cccs3)s2)c1,.,47.8,/,.,.,.
COc1cccc(C2=NOC(C(=O)N3CCOCC3)C2)c1 (stereo not drawn),.,.,.,.,.,133
COc1ccc(-c2csc(N3CCOCC3)n2)cc1OC,.,.,.,.,.,.
O=C(Nc1ccc(-c2csc(-c3ccccc3)n2)cc1)c1ccccc1Cl,.,.,.,.,.,.
CC(=O)Nc1cccc(-c2cn3ccccc3n2)c1,.,61,.,.,.,.
O=C1Nc2ccccc2/C1=C/C(=O)c1cccs1,.,118.0,.,.,.,.
N/C(=N\OC(=O)Cc1ccccc1)c1ccccc1Cl,.,.,.,.,.,147.4
Cc1ccc2nc(NC(=O)CCn3c(=O)sc4ccccc43)sc2c1,.,.,.,.,.,.
CCc1ccc(OCc2cnc(Cl)s2)cc1,.,.,.,.,.,130.6
O=C1C(C=NCc2cccnc2)=C(O)c2ccccc21,.,/,.,.,.,129.8
CC(=O)Nc1cccc(-c2nnc(-c3ccccc3)o2)c1,.,.,.,.,.,129.6
COc1ccc(CNc2ncc(-c3ccc(F)cc3)n2C)c2ccccc12,/,61,/,/,/,/
SMILES,PERK inhibitor,AHR activator,MDM2 E3 inh,NF-kB neuron act,APP 5'UTR act,STAT1 act
Cn1c(=O)cc(OCC(=O)NCc2cccs2)c2ccccc21,.,.,35.3,.,.,.
Cc1[nH]n(-c2cccc(Cl)c2)c(=O)c1C=NCc1ccco1,.,.,.,6.74,144.6,.
Cc1[nH]c2ccccc2c1/C=N/Nc1nc2ccccc2[nH]1,.,143.3,.,/,/,/
O=C(Nc1ccc2c(c1)OCO2)C(c1ccccc1)N1CCC2(CC1)OCCO2 (stereo not drawn),.,.,.,.,.,.
COc1ccc([C@H]2CC(=O)C=C(c3ccc4cc[nH]c4c3)C2)cc1,/,.,/,/,/,/
COc1ccc(S(=O)(=O)N2CCCCC2)cc1NC(=O)c1ccc(CS(C)(=O)=O)cc1,/,.,/,/,/,/
CC1(OC(=O)c2ccc(Cl)nc2)C(=O)C=C2C=C(c3ccc(C#N)cc3)OC=C2C1=O (stereo not drawn),/,.,/,/,/,/
COc1ccc(CNC(=O)CN(Cc2ccccc2)C(=O)CCC(=O)Nc2ccccn2)cc1,/,.,/,/,/,/
O=C(Cc1cccs1)Nc1nc2c(ccc3ccccc32)s1,.,60,.,.,.,.
O=C(Nc1ccc(Cl)cn1)c1ccc2ccccc2n1,.,.,.,.,.,.

# Screening data (PubChem)
